Assay results from ChEMBL document CHEMBL3860040, “Purine-Type Compounds Induce Microtubule Fragmentation and Lung Cancer Cell Death through Interaction with Katanin” (J Med Chem, 2016).
Each block holds one compound with its values, some of them ahead of it. Activity calls are given as the source filed them. The calls are words filed in the database; no cut-off is given here.

Experiments:
[1] = Cytotoxicity against human NCI-H1975 cells harboring EGFR T790M mutant assessed as decrease in cell viability after 72 hrs by MTT assay; format: functional, cell-based; conditions: NCI-H1975, 72 h
[2] = biological target: Katanin p60 ATPase-containing subunit A1 (Homo sapiens) (UniProt O75449); assay: Induction of katanin p60 subunit-mediated JNK signaling pathway activation assessed as increase in c-Jun phosphorylation level at S63 residues in human NCI-H1975 cells at 300 nM after 6 to 12 hrs by immunoblot analysis; format: cell-based
How it was run: (§1)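 H1975 cells treated with 300 nM for 6 h and 12 h, lysed, and phospho-JNK and phospho-c-Jun detected by immunoblot with ECL. Three independent experiments.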

[3] = biological target: Katanin p60 ATPase-containing subunit A1 (Homo sapiens) (UniProt O75449); assay: Induction of katanin p60 subunit-mediated microtubule fragmentation in human NCI-H1975 cells assessed as alpha-tubulin level in polymer form at 600 nM after 1 hr by immunoblot analysis (reference value: 63%); format: cell-based
[4] = biological target: Katanin p60 ATPase-containing subunit A1 (Homo sapiens) (UniProt O75449); assay: Induction of katanin p60 subunit-mediated JNK signaling pathway activation in human NCI-H1975 cells assessed as increase in JNK phosphorylation at T183/Y185 and T221/Y223 residues at 300 nM after 9 hrs by phospho-kinase antibody array method; format: cell-based
How it was run: (§2)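 H1975 cells seeded overnight, exposed to 300 nM for 9 h; DMSO-treated cells as controls. Lysates rocked 30 min at 4 °C and spun at 14,000×g for 30 min. Equal BCA-quantified protein applied to a human phospho-kinase antibody array; spot density measured by densitometry.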

[5] = biological target: Katanin p60 ATPase-containing subunit A1 (Homo sapiens) (UniProt O75449); assay: Induction of katanin p60 subunit-mediated microtubule fragmentation in human NCI-H1975 cells assessed as alpha-tubulin level in soluble form at 300 nM after 12 hrs by gel filtration chromatography/immunoblot analysis; format: cell-based
How it was run: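 H1975 cells treated with 300 nM or vehicle for 12 h; soluble extracts made in IP lysis buffer. Run on a Toyopearl HW-65F gel filtration column equilibrated in IP lysis buffer, collecting 0.5 mL fractions. Fractions separated by 10% SDS–PAGE and α-tubulin detected by immunoblot.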

[6] = biological target: Katanin p60 ATPase-containing subunit A1 (Homo sapiens) (UniProt O75449); assay: Induction of katanin p60 subunit-mediated microtubule fragmentation in human NCI-H1975 cells at 300 nM after 12 hrs by DAPI staining based confocal laser microscopy; format: cell-based
How it was run: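 H1975 cells treated 12 h, fixed in 3.7% cold paraformaldehyde and permeabilized with 0.1% Triton X-100. Stained with anti-α-tubulin at 37 °C for 1 h, then FITC secondary (1:100) at 37 °C for 1 h. Mounted with DAPI and imaged by confocal microscopy.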

[7] = biological target: Katanin p60 ATPase-containing subunit A1 (Homo sapiens) (UniProt O75449); assay: Induction of katanin p60 subunit-mediated microtubule fragmentation in human NCI-H1975 cells assessed as alpha-tubulin level in polymer form at 300 nM after 1 hr by immunoblot analysis (reference value: 63%); format: cell-based
[8] = biological target: Katanin p60 ATPase-containing subunit A1 (Homo sapiens) (UniProt O75449); assay: Induction of katanin p60 subunit-mediated microtubule fragmentation in human NCI-H1975 cells assessed as alpha-tubulin level in soluble form at 600 nM after 1 hr by immunoblot analysis (reference value: 37%); format: cell-based
[9] = biological target: Katanin p60 ATPase-containing subunit A1 (Homo sapiens) (UniProt O75449); assay: Induction of katanin p60 subunit-mediated JNK signaling pathway activation assessed as increase in phosphorylation level at T183/Y185 residues in human NCI-H1975 cells at 300 nM after 6 to 12 hrs by immunoblot analysis; format: cell-based; how it was run: as §1
[10] = biological target: Katanin p60 ATPase-containing subunit A1 (Homo sapiens) (UniProt O75449); assay: Induction of katanin p60 subunit-mediated JNK signaling pathway activation in human NCI-H1975 cells assessed as increase in c-Jun phosphorylation at S63 residues at 300 nM after 9 hrs by phospho-kinase antibody array method; format: cell-based; how it was run: as §2
[11] = biological target: Katanin p60 ATPase-containing subunit A1 (Homo sapiens) (UniProt O75449); assay: Induction of katanin p60 subunit-mediated microtubule fragmentation in human NCI-H1975 cells assessed as alpha-tubulin level in soluble form at 300 nM after 1 hr by immunoblot analysis (reference value: 37%); format: cell-based
[12] = biological target: Katanin p80 WD40 repeat-containing subunit B1 (Homo sapiens) (UniProt Q9BVA0); assay: Binding affinity to katanin p80 subunit in human NCI-H1975 cell lysate using biotin-labeled compound preincubated for 24 hrs followed by streptavidin-conjugated beads addition measured after 2 hrs by immunoblot analysis; format: cell-free
How it was run: (§3)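 H1975 lysate incubated 24 h with biotinylated probe or with a purine-free linker as control. Bound proteins detected by immunoblot; three independent experiments.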

[13] = biological target: Katanin p60 ATPase-containing subunit A1 (Homo sapiens) (UniProt O75449); assay: Binding affinity to katanin p60 subunit in human NCI-H1975 cell lysate using biotin-labeled compound preincubated for 24 hrs followed by streptavidin-conjugated beads addition measured after 2 hrs by immunoblot analysis; format: cell-free; how it was run: as §3

Sequence of Katanin p60 ATPase-containing subunit A1 (Homo sapiens) (O75449 whole entry, the tested form may be a part): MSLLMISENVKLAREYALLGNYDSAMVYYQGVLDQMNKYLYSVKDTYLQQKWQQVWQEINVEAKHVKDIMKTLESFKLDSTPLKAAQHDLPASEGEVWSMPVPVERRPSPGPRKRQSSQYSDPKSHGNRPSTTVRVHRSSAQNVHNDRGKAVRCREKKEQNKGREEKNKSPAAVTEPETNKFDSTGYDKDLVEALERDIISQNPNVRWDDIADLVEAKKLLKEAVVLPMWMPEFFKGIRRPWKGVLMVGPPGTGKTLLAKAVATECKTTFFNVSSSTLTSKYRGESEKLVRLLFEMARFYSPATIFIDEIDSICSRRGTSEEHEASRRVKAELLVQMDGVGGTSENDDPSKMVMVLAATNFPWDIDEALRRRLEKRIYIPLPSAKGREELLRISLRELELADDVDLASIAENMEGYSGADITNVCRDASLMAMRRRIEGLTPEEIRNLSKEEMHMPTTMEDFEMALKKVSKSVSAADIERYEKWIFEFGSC
Sequence of Katanin p80 WD40 repeat-containing subunit B1 (Homo sapiens) (Q9BVA0 whole entry): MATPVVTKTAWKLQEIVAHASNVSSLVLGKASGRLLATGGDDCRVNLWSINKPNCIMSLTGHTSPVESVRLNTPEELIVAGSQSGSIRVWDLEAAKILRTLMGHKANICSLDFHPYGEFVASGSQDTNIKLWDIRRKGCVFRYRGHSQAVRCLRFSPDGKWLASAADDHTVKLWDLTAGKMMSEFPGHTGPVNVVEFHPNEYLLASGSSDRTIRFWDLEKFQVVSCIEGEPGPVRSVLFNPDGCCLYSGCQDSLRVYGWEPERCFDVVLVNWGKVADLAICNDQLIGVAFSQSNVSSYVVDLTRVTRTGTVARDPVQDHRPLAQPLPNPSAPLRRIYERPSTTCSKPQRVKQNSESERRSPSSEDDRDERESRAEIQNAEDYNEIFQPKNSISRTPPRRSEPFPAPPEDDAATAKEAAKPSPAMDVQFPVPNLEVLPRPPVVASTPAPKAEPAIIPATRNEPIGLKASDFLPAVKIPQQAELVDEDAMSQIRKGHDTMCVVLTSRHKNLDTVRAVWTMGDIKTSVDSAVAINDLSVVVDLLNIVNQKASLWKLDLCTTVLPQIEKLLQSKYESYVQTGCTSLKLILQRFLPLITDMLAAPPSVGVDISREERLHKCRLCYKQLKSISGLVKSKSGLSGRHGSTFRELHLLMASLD

SMILES: CCCCCCOc1ccc(-c2nc(C(N)=O)c3[nH]c(=O)n(-c4ccccc4OC)c3n2)cc1
IC50 [1]: > 5 µM

Activity [2]: Active | Activity [3]: 25% | Activity [4]: Active | Activity [5]: Active | Activity [6]: Active | Activity [7]: 32% | Activity [8]: 75% | Activity [9]: Active | Activity [10]: Active | Activity [11]: 68%
SMILES: CCOc1ccc(-c2nc(C(N)=O)c3[nH]c(=O)n(-c4ccccc4OC)c3n2)cc1

SMILES: CCCCOc1ccc(-c2nc(C(N)=O)c3[nH]c(=O)n(-c4ccccc4OC)c3n2)cc1
IC50 [1]: 4.66 µM

SMILES: COC(=O)c1cccc(-n2c(=O)[nH]c3c(C(N)=O)nc(-c4ccc(-c5ccccc5)cc4)nc32)c1
IC50 [1]: > 20 µM

SMILES: CCOc1ccc(-c2nc(C(N)=O)c3[nH]c(=O)n(-c4cccc(C(=O)O)c4)c3n2)cc1
IC50 [1]: 7.91 µM

SMILES: CCOc1ccc(-c2nc(C(N)=O)c3[nH]c(=O)n(-c4cccc(C(=O)NCCCCCNC(=O)OC(C)(C)C)c4)c3n2)cc1
IC50 [1]: > 10 µM

Activity [12]: Active | Activity [13]: Active
SMILES: CCOc1ccc(-c2nc(C(N)=O)c3[nH]c(=O)n(-c4cccc(C(=O)NCCCCCNC(=O)CCCC[C@@H]5SC[C@@H]6NC(=O)N[C@@H]65)c4)c3n2)cc1
IC50 [1]: 26.3 µM
